One experiment has as its system Plasmodium falciparum. Briefly: Antimalarial activity against Plasmodium falciparum 3D7 infected-erythrocytes after 72 hrs by SYBR green fluorescence method. It is filed as functional, organism-based. Particulars: 3D7, 72 h; call rule not given here. An outline of the steps: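 P. falciparum 3D7 grown in erythrocytes at 4% hematocrit in RPMI 1640 with 20 mM HEPES, 32 mM NaHCO3, 10% Albumax II. Serial dilutions added to phenol red-free culture at 0.5% starting parasitemia, in triplicate, for 72 h at 37 °C. Lysis buffer with saponin, Triton X and SYBR Green I then added for 1 h at room temperature. Fluorescence read as parasite growth, and IC50 derived.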

The target of the next experiment is T1, Aminopeptidase N (Plasmodium falciparum FcB1/Columbia, UniProt O96935).
T1 sequence (O96935 whole entry): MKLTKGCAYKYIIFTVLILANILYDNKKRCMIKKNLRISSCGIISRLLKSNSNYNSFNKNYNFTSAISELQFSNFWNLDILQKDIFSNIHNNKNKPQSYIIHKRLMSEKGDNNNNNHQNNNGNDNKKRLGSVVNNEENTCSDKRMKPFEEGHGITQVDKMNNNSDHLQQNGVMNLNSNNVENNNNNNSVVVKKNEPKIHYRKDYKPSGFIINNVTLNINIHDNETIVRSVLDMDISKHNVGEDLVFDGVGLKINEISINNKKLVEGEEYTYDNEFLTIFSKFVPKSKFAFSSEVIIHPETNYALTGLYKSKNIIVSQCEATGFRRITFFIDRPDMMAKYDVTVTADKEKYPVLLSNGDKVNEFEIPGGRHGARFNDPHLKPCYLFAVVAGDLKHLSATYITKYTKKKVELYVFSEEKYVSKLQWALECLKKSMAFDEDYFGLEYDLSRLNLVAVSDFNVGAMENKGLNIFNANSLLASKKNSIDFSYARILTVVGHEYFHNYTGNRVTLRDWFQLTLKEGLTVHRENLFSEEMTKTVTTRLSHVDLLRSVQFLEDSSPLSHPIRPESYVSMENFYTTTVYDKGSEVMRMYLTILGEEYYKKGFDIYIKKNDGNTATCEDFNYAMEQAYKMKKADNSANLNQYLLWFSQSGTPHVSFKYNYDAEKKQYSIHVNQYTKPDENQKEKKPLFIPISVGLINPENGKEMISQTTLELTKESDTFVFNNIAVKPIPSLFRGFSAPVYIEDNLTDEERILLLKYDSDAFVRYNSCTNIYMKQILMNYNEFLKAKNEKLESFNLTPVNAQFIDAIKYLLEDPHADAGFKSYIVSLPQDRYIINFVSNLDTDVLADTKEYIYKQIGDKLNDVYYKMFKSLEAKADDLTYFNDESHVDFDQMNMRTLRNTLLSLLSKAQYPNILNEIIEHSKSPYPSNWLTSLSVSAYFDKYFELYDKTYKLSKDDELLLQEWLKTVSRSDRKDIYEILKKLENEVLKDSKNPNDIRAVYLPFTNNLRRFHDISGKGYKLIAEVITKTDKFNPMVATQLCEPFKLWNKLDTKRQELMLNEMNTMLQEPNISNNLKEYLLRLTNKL
As to the kind of experiment: Inhibition of Plasmodium falciparum recombinant M1-aminopeptidase expressed in Escherichia coli after 40 mins uisng fluorogenic substrate L-Leucyl-7-amido-40-methylcoumarin by fluorescence spectrophotometry. Particulars: for pKi: read-out: Ki. An outline of the steps:
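Recombinant PfA-M1 expressed in E. coli, 0.9 nM, in 50 mM HEPES pH 7.5, 100 mM NaCl, 0.1% Triton X-100. Ki by Dixon plots (1/rate vs [I]) and secondary plots vs 1/[S]. Competitive mode checked with a/v vs i plots.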

pIC50, pKi: −log10 of the molar value.

Broadly, the pIC50 is the IC50 on a negative log10 scale, so that one unit is a factor of ten. Low readings indicate a large IC50, high ones a small IC50. As usually defined, the pKi is the Ki on a negative log10 scale, so that one unit is a factor of ten.

`CC(C)C[C@H](NC(=O)[C@@H](O)[C@H](N)Cc1ccc(OCc2ccccc2)cc1)C(=O)O` showed a negative logarithm of the IC50 (pIC50) in the experiment with Plasmodium falciparum of 4.54.
In turn, `COc1ccc(C[C@@H](N)[C@H](O)C(=O)N[C@@H](CC(C)C)C(=O)O)cc1` showed a pIC50 with Plasmodium falciparum of 5.19. This pIC50 lies 0.65 log units higher than the previous one.
As for `CCCC[C@H](NC(=O)[C@@H](O)[C@H](N)Cc1ccccc1)C(=O)O`, on Aminopeptidase N, the negative logarithm of the Ki (pKi) is 6.05.
The same measure, in the same setting: in the case of `N[C@H](Cc1ccccc1)[C@H](O)C(=O)N[C@@H](CCCCNC(=O)OCc1ccccc1)C(=O)O` it was 5.84.
Regarding `CC(C)C[C@H](NC(=O)[C@@H](O)[C@H](N)Cc1ccc2ccccc2c1)C(=O)O`, on Aminopeptidase N, the negative logarithm of the Ki (pKi) is 5.52. The negative logarithm of the IC50 (pIC50) in the experiment on Plasmodium falciparum is under 4.30.
The like results for `CCCC[C@@H](N)[C@H](O)C(=O)N[C@@H](CC(C)C)C(=O)O` were, in that order, 5.28 and under 4.30.
On to `CC(C)C[C@H](NC(=O)[C@@H](O)[C@H](N)CC(C)C)C(=O)O`, for which the Ki result at Aminopeptidase N was “Not Active”. In addition, in the experiment with Plasmodium falciparum, the pIC50 is under 4.30.
Regarding `CC(C)C[C@H](NC(=O)[C@@H](O)[C@H](N)Cc1ccc(-c2ccccc2)cc1)C(=O)O`, at Aminopeptidase N, the Ki result was “Not Active”. Moreover, the pIC50 with Plasmodium falciparum is under 4.30.
As to `CC(C)C[C@H](NC(=O)[C@@H](O)[C@H](N)C(c1ccccc1)c1ccccc1)C(=O)O`, the Ki entry at Aminopeptidase N is “Not Active”. The same compound gave a pIC50 with Plasmodium falciparum of under 4.30.
Take `CC(C)C[C@H](NC(=O)[C@@H](O)[C@H](N)Cc1ccccc1)C(=O)O` [UBENIMEX]: in the experiment with Plasmodium falciparum, the pIC50 was 5.49.

The values above are taken from ChEMBL document CHEMBL1687941 (J Med Chem, 2011).
